Measured values published in publication PMC6099226 (Diabetes, Obesity & Metabolism, 2018).

What was measured:
Format in all cases: in vivo, human
adults with T2DM [1] = assay: Exposure-response analysis of elevated serum calcitonin
Procedure, shortened: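 Serum calcitonin was measured by chemiluminescent immunometric assay (range 2.0–2000 pg/mL). Only participants with normal baseline values and post-baseline data were included, without imputation. The proportion with elevated calcitonin at any time until end-of-treatment was plotted with 95% CI against Cavg quantiles, with placebo at zero exposure. A covariate-adjusted exposure-response model was fitted.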

[2] = Semaglutide exposure: average steady-state concentration; settings: mean Cavg at steady state
Procedure, shortened: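 Plasma samples were taken 4–5 times per participant, at weeks 4, 8, 16 and 30, plus week 56 except in SUSTAIN 1. Assay was validated LC-MS/MS with LLOQ 0.729 nmol/L; samples below it were excluded. Average steady-state concentration at the randomized once-weekly subcutaneous maintenance dose was derived from individual clearance estimates of a population-PK analysis.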

adults with T2DM [3] = settings: semaglutide 0.5 and 1.0 mg
adults with T2DM [4] = assay: Analysis of GI AEs
Procedure, shortened: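 Adults with T2DM from four phase III trials received once-weekly subcutaneous injections, escalated every 4 weeks (0.25, 0.5, 1.0 mg). Nausea reports were counted from baseline to week 30. Proportions were plotted against time by dose, with each dose split into high/low exposure halves by Cavg at the maintenance dose. Logistic regression adjusted for trial, sex, age group, escalation regimen and Japanese race. LOCF and completer sensitivity analyses were run.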

- proportion of participants with serum calcitonin concentrations above the reference ranges (adults with T2DM [1]; any time after baseline until end‐of‐treatment, 36 of 1395 participants, placebo data included in the analysis): 2.6%
- dependence of elevated calcitonin levels on exposure (adults with T2DM [1]; range of exposures achieved with 0.5 and 1.0 mg, no effect vs placebo): independent of exposure
- Semaglutide exposure ([2]; All men, dose 0.5 mg once weekly): 15.0 nmol/L
- Semaglutide exposure ([2]; All men, dose 1.0 mg once weekly): 29.9 nmol/L
- Semaglutide exposure ([2]; All participants, dose 0.5 mg once weekly): 15.3 nmol/L
- Semaglutide exposure ([2]; All participants, dose 1.0 mg once weekly): 30.6 nmol/L
- Semaglutide exposure ([2]; All women, dose 0.5 mg once weekly): 15.9 nmol/L
- Semaglutide exposure ([2]; All women, dose 1.0 mg once weekly): 31.7 nmol/L
- increase from baseline to end‐of‐trial in mean resting pulse rate (adults with T2DM [3]): 2−4 bpm
Compound: CC[C@H](C)[C@H](NC(=O)[C@H](Cc1ccccc1)NC(=O)[C@H](CCC(=O)O)NC(=O)[C@H](CCCCNC(=O)COCCOCCNC(=O)COCCOCCNC(=O)CC[C@H](NC(=O)CCCCCCCCCCCCCCCCC(=O)O)C(=O)O)NC(=O)[C@H](C)NC(=O)[C@H](C)NC(=O)[C@H](CCC(N)=O)NC(=O)CNC(=O)[C@H](CCC(=O)O)NC(=O)[C@H](CC(C)C)NC(=O)[C@H](Cc1ccc(O)cc1)NC(=O)[C@H](CO)NC(=O)[C@H](CO)NC(=O)[C@@H](NC(=O)[C@H](CC(=O)O)NC(=O)[C@H](CO)NC(=O)[C@@H](NC(=O)[C@H](Cc1ccccc1)NC(=O)[C@@H](NC(=O)CNC(=O)[C@H](CCC(=O)O)NC(=O)C(C)(C)NC(=O)[C@@H](N)Cc1cnc[nH]1)[C@@H](C)O)[C@@H](C)O)C(C)C)C(=O)N[C@@H](C)C(=O)N[C@@H](Cc1c[nH]c2ccccc12)C(=O)N[C@@H](CC(C)C)C(=O)N[C@H](C(=O)N[C@@H](CCCNC(=N)N)C(=O)NCC(=O)N[C@@H](CCCNC(=N)N)C(=O)NCC(=O)O)C(C)C [semaglutide]
- proportion of participants reporting nausea (adults with T2DM [4]; during the first 4 weeks, also for participants with high exposure): < 7%
- concentration of semaglutide estimated to be tolerated without nausea by 95% of participants (adults with T2DM [4]; week 1): < 5 nM
- concentration of semaglutide estimated to be tolerated without nausea by 95% of participants (adults with T2DM [4]; week 30): > 30 nM
